# Only some compounds are listed: those with a hit (about 6.9% of all), similar ones and a draw of the others.
# PTK2B oligo ant: antagonists of Pyk2 self-association, primary screen, Q293 cells, FERM NanoBiT luminescence, HTS | Protein-tyrosine kinase 2-beta (Homo sapiens), Q14289 | z-score (the deposit names both 25 µM and 10 µM) | 0.83% of 99,000 active | active compounds read low;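 active = Z-score of -3 or lower, scaled per plate to the spread of control and sample wells; inactive = z-score above -3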;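 also: negative z-score means lost luminescence so less FERM oligomerization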
# PostGolgi ctrl: growth inhibition of yeast control strain, primary screen, counter-screen for post-Golgi transport modulator project. inhibition, % at 10 µM. 5% of 98,000 active. efflux-deficient yeast background strain, growth absorbance A615, 16 h
# tolC growth inh: growth inhibitors of E. coli tolC mutant, primary screen, strain BW25113 ΔtolC::kan, 384-well; AID 573, 2007; growth inhibition, % at 10 µM (by protocol); 2.2% of 65,000 active; OD615;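 active = growth inhibition at or above a cutoff equal to the mean over every tested compound plus 3 SD, cut at about 60% in these data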;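 also: growth measured after 20 h incubation at 37 °C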
#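 Assay system: tolC-deleted E. coli BW25113. Medium: kanamycin-containing LB broth (50 µg/mL). Dosing: 10 µM final, single dose. Timing: bacterial growth with compound for 20 h at 37 °C. Detection: A615 absorbance measurement. Read-out basis: growth inhibition in percent.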
# PostGolgi yeast: phenotypic screen on post-Golgi transport, primary screen. 0.9% of 98,000 active. AID 739, 2007. post-Golgi transport phenotypic cell assay. inhibition, % at 10 µM;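 also: yeast cells grown in 1536-well plates; yeast grown about 18 h at 30C before absorbance read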
# Candida biofilm: clotrimazole potentiators killing Candida biofilms, primary screen, with clotrimazole, Alamar Blue | C. albicans biofilm + clotrimazole | inhibition, % at 6 µM | 0.14% of 85,000 active | AID 834, 2007;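 active = inhibition above 20%; inactive = inhibition below 20%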;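 also: preformed 24 hr biofilms exposed to compound for 48 hr; 0% = biofilm without compound and 100% = blank killed by clotrimazole plus chlorhexidine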
# FAK inh: FAK kinase inhibitors, primary screen, biochemical; Focal adhesion kinase 1 (Homo sapiens), Q05397; inhibition, %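 (tested at 7 µM)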; biochemical FAK kinase activity assay; 0.84% of 97,000 active; in the data active = inhibition above about 19%;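 also: 0% = DMSO and 100% = reference compound high control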
# Starred values were filed as active, the others as inactive; / = not tested or not shown. Rule as the data show it, unless noted: active = inhibition above about 30%; inactive = the rest.
SMILES,PTK2B oligo ant,PostGolgi ctrl,tolC growth inh,PostGolgi yeast,Candida biofilm,FAK inh
Cc1ccc2nc(N/N=C\c3ccc([N+](=O)[O-])o3)nc(-c3ccccc3)c2c1,-3.96*,98.7*,/,107.6*,8.7,16.3
CCCOc1ccc2c3c(c(=O)oc2c1OCCC)CCCC3,-1.29,55.8*,/,-4.7,3.5,-2.7
COC(=O)c1cccc(NC(=O)CSc2ncn[nH]2)c1,1.86,-13.2,-2.5,-3.5,8.3,-1.3
Cc1ccc2cc(C(c3nnnn3C3CCCC3)N(Cc3ccco3)Cc3cccs3)c(=O)[nH]c2c1 (stereo unspecified),2.02,12.9,/,-1.9,6.5,-0.4
CC(c1ccco1)N(C(=O)c1cccs1)c1ccccn1 (stereo unspecified),1.56,41.4*,6.5,3.0,10.2,-6.2
COc1ccc(N2CCN(C(c3cc(OC)ccc3OC)c3nnnn3Cc3ccco3)CC2)cc1 (stereo unspecified),-3.18*,12.4,9.2,-6.1,/,/
COC(=O)c1c(NC(=O)CCc2ccc(C)o2)sc(C)c1C,0.26,5.1,61.4*,3.9,4.0,-1.1
Cc1c(-c2ccccc2)nc2ccccc2c1C(=O)Oc1ccc([N+](=O)[O-])cc1,0.89,6.8,/,6.3,/,-3.6
O=[N+]([O-])c1ccc(N/N=C/c2c[nH]c3ccccc23)c(S(=O)(=O)Nc2ccc(Cl)cc2)c1,-3,24.0,/,86.5*,/,-1.7
CC(C)Cn1c(CN(C)Cc2ccccc2)nc2c1c(=O)n(C)c(=O)n2C,/,5.0,2.1,0.8,11.8,4.1
CCCCn1c(=O)n(C)c(=O)c2c(C(F)(F)F)cc(-c3ccncc3)nc21,0.12,15.5,9.0,13.8,11.3,0.8
CCCSC1=C(C#N)C(c2ccc(Cl)cc2Cl)CC(=O)N1 (stereo unspecified),-1.02,36.7*,23.9,-2.1,3.0,1.7
COc1cccc(N2CCN(CC(=O)NCc3cccs3)CC2)c1,1.9,-7.5,-9.8,-1.9,0.0,-2.8
CCCCNC(=S)N/N=C/c1ccc(C)s1,-0.41,10.1,/,2.4,/,2.0
S=c1[nH]nc(-c2ccco2)n1/N=C/C=C/c1ccccc1,0.85,14.8,/,1.0,/,-1.9
Cc1cccc(OCc2nc(C#N)c(NCc3ccc4c(c3)OCO4)o2)c1,1.42,22.6,78.9*,-4.5,-3.1,-2.5
CCCNc1nc2c(c(=O)n(C)c(=O)n2C)n1Cc1ccc(F)cc1,/,5.1,-3.7,-0.6,-1.0,5.1
COCCN(C(=O)C1CCC1)c1nnc(-c2cccnc2)s1,0.81,-2.6,/,16.7,3.5,-1.3
Cc1cc(C)c2nc(N3CCC(C(=O)N4CCN(C(=O)c5ccco5)CC4)CC3)sc2c1,2.3,8.9,/,-2.5,3.7,-2.9
Clc1ccc(OCc2nc(-c3ccncc3)no2)c(Br)c1,/,79.1*,27.0,46.4*,3.4,/
CCOC(=O)c1sc2nc(CC(=O)OC)nc(N3CCN(c4ccccn4)CC3)c2c1C,-1.87,30.1*,65.6*,1.6,7.8,-1.5
Cc1ccc2c(c1)-c1cc(C)nn1C(c1sccc1C)N2 (stereo unspecified),0.37,30.2*,-9.7,-1.4,2.2,5.0
COc1ccc(C(c2nnnn2Cc2ccccc2)N2CCN(c3nc4ccccc4s3)CC2)cc1 (stereo unspecified),-4.09*,23.5,3.8,9.9,7.0,/
O=C(Nc1ccc2c(c1)OCCO2)C1CCN(c2nnnn2-c2ccccc2)CC1,0.19,15.6,-4.7,-1.9,2.8,-4.0
COC(=O)c1ccc(NC(=O)CSc2nnc(-c3ccncc3)n2N)cc1,0.1,0.9,-11.8,22.8,4.5,0.3
SMILES,PTK2B oligo ant,PostGolgi ctrl,tolC growth inh,PostGolgi yeast,Candida biofilm,FAK inh
COc1cccc(CNn2c(-c3cccc(C)c3)nc3ccccc3c2=O)c1,-1.41,35.6*,/,3.7,-5.7,0.0
CCCc1cc2c(=O)c(-c3ccc4c(c3)OCCO4)coc2cc1OC(=O)c1ccco1,-3.03*,6.3,/,12.2,11.5,-0.3
Cc1ccc2nc(-c3ccc(SCC(=O)O)nc3)[nH]c2c1,1.03,6.5,-10.2,7.7,/,-6.6
O=C1c2ccccc2C(=O)N1CCc1csc(-c2ccccc2)n1,-0.45,14.4,/,-0.3,/,-0.3
CSc1nc2ccc(Nc3nc(N4CCOCC4)nc(N4CCOCC4)n3)cc2s1,-3.39*,14.6,4.0,10.9,3.7,-2.5
N#C/C(=C/c1ccc(N2CCOCC2)o1)c1nc2ccccc2[nH]1,1.45,/,/,/,6.2,4.4

# Compound activity from PubChem.
